Assay results: ChEMBL document CHEMBL4304782, “Antioxidant, Anti-inflammatory, and Neuroprotective Effects of Novel Vinyl Sulfonate Compounds as Nrf2 Activator” (ACS Med Chem Lett, 2019)
pEC50: −log10 of the molar value. Activity calls are given as the source filed them. No cut-off for these calls is given here.

Assays:
[1] = tested on: BV-2; experiment: Antiinflammatory activity in mouse BV2 cells assessed as reduction in LPS-induced iNOS level at 1 to 10 uM incubated for 6 hrs followed by LPS stimulation for 12 hrs by Western blot analysis; format: functional, cell-based
Outline: (§1)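 BV-2 cells pretreated with compound 6 h, then stimulated with 1 μg/mL LPS for 12 h; protein and mRNA levels quantified relative to LPS-stimulated control; mean ± SD (n = 3); paired t test.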

[2] = target: T1, Nuclear factor erythroid 2-related factor 2 (Homo sapiens) (UniProt Q16236); experiment: Activation of Nrf2 in human SH-SY5Y cells assessed as increase in GCLC level at 0.3 to 3 uM incubated for 6 to 24 hrs by Western blot analysis relative to control; format: cell-based
T1 sequence (whole entry): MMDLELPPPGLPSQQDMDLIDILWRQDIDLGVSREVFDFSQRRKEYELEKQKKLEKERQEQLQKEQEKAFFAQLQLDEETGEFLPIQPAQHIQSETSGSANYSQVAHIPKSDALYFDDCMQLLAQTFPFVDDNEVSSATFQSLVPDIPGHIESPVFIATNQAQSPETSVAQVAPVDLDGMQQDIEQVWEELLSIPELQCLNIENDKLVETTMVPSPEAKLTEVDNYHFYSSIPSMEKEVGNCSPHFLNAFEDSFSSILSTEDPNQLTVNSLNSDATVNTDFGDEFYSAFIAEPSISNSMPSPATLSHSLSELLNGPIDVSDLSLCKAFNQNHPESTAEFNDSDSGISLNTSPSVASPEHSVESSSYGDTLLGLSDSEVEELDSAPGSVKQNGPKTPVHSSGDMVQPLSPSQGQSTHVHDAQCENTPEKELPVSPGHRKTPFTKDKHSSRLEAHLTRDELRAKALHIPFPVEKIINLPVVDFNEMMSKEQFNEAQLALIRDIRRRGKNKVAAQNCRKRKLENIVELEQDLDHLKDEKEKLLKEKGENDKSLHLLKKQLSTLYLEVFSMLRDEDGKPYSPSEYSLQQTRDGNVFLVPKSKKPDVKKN
Outline: (§2)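 SH-SY5Y neuroblastoma cells treated for 6 or 24 h, then harvested; NQO1, GCLM, GCLC protein by Western blot with β-actin loading control; at least duplicate cultures, averaged, fold of untreated control ± SEM; paired t test.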

[3] = tested on: BV-2; experiment: Antiinflammatory activity in mouse BV2 cells assessed as reduction in LPS-induced COX2 level at 1 to 10 uM incubated for 6 hrs followed by LPS stimulation for 12 hrs by Western blot analysis; format: functional, cell-based; outline: as §1
[4] = tested on: Mus musculus; experiment: (§3) Anti-parkinson's activity in MPTP-induced C57Bl/6 mouse model of Parkinson's disease assessed as abnormal movement at 20 mg/kg, po administered for 3 consecutive days prior and subsequent to MPTP administration (four injections of MPTP, 2 h intervals, 20 mg/kg, i.p. injection by coat hanger test; format: functional, organism-based
Outline: (§4)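 Mice dosed 20 mg/kg p.o. (or vehicle) for 3 consecutive days before and after MPTP (four i.p. injections, 20 mg/kg, 2 h apart); vertical grid test (turning, descent, total time) and coat-hanger scoring; n = 10–12 per group; mean ± SEM; one-way ANOVA with Tukey's test.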

[5] = tested on: BV-2; experiment: Antiinflammatory activity in mouse BV2 cells assessed as reduction in LPS-induced NO production at 1 to 10 uM incubated for 24 hrs by ELISA; format: functional, cell-based
Outline: (§5)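 BV-2 cells given compound together with 1 μg/mL LPS for 24 h; mediator levels expressed relative to LPS-stimulated control ± SEM; at least duplicate cultures; paired t test.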

[6] = tested on: Mus musculus; experiment: Protection against MPTP-induced DAergic neurotoxicity in C57B/6 mouse model of Parkinson's disease assessed as restoration of TH-positive neurons cell density in SN at 20 mg/kg, po observed after 7 days by microscopic analysis; format: functional, organism-based
Outline: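 MPTP mouse model with 20 mg/kg oral dosing; striatal and substantia nigra sections collected 7 days later and stained for tyrosine hydroxylase; striatal TH density and nigral TH-positive neuron counts; mean ± SEM; one-way ANOVA with Tukey's test.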

[7] = tested on: BV-2; experiment: Antiinflammatory activity in mouse BV2 cells assessed as reduction in LPS-induced IL-6 production incubated for 24 hrs by ELISA; format: functional, cell-based; outline: as §5
[8] = target: T2, Nuclear factor erythroid 2-related factor 2 (Mus musculus) (UniProt Q60795); experiment: Activation of Nrf2 in mouse BV-2 cells assessed as increase in nuclear Nrf2 level at 0.3 uM by Western blot analysis relative to control; format: cell-based
T2 sequence (whole entry): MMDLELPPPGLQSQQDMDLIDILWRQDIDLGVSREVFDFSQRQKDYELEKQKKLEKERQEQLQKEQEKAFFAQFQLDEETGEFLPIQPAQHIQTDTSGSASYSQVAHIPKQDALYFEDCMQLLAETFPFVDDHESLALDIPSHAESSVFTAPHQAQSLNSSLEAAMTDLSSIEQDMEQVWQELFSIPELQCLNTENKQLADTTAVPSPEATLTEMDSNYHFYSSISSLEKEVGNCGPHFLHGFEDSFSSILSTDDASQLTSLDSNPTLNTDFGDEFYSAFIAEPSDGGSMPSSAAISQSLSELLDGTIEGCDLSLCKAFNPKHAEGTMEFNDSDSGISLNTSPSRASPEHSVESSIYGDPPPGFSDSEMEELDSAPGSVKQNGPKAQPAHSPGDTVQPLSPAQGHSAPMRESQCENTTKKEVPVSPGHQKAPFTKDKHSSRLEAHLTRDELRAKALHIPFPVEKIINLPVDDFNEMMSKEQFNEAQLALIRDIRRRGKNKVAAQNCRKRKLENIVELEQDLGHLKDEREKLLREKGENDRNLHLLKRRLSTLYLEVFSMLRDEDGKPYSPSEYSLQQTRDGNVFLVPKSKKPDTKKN
Outline: (§6)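 BV-2 microglia treated 0.3–10 μM; Nrf2 measured by Western blot in nuclear extracts and whole-cell lysates; at least duplicate cultures, averaged, expressed as fold of untreated control ± SEM; paired t test.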

[9] = tested on: SH-SY5Y; experiment: Antioxidant activity in human SH-SY5Y cells assessed as increase in NQO1 level at 0.3 to 3 uM incubated for 6 to 24 hrs by Western blot analysis relative to control; format: functional; outline: as §2
[10] = target: T2, Nuclear factor erythroid 2-related factor 2 (Mus musculus); experiment: Activation of Nrf2 in mouse BV-2 cells assessed as upregulation of GCLM mRNA expression at 1 to 10 uM incubated for 3 hrs by RT-qPCR analysis relative to control; format: cell-based
Outline: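 BV-2 cells exposed to a range of concentrations for 3 h; HO-1, GCLM and GCLC mRNA quantified by RT-qPCR, normalized to β-actin; at least duplicate cultures, fold of untreated control ± SEM; paired t test.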

[11] = target: T2, Nuclear factor erythroid 2-related factor 2 (Mus musculus); experiment: Activation of Nrf2 in mouse BV-2 cells assessed as increase in total Nrf2 level by Western blot analysis; format: cell-based; outline: as §6
[12] = target: T2, Nuclear factor erythroid 2-related factor 2 (Mus musculus); experiment: Activation of Nrf2 in mouse BV-2 cells assessed as increase in nuclear Nrf2 level by Western blot analysis; format: cell-based; outline: as §6
[13] = tested on: BV-2; experiment: Antiinflammatory activity in mouse BV2 cells assessed as reduction in LPS-induced IL-1beta expression at 3 to 10 uM incubated for 6 hrs followed by LPS stimulation for 12 hrs by RT-qPCR analysis; format: functional, cell-based; outline: as §1
[14] = tested on: Mus musculus; experiment: as §3, with “restoration of turning time” for “abnormal movement”, “vertical grid” for “coat hanger”; format: functional, organism-based; outline: as §4
[15] = tested on: BV-2; experiment: Antiinflammatory activity in mouse BV2 cells assessed as reduction in LPS-induced TNF-alpha production incubated for 24 hrs by ELISA; format: functional, cell-based; outline: as §5
[16] = target: T3, Nuclear factor erythroid 2-related factor 2 (Homo sapiens, UniProt Q16236); experiment: Activation of ED-tagged Nrf2 in human U2OS cells co-expressing Keap1 assessed as induction of NRF2 translocation to nucleus after 6 hrs by beta-galactosidase based chemiluminescent assay; format: cell-based
T3 sequence (Q16236 whole entry): T1 sequence (whole entry)

[17] = target: T1, Nuclear factor erythroid 2-related factor 2 (Homo sapiens); experiment: Activation of Nrf2 in human SH-SY5Y cells assessed as increase in GCLC level incubated for 6 to 24 hrs by Western blot analysis; format: cell-based; outline: as §2

COc1ccccc1OS(=O)(=O)/C=C/c1ccccc1Cl
Activity [1]: Active | fold change (FC) [2]: 1.5 | Activity [3]: Active | Activity [4]: Active | Activity [5]: Active | Activity [6]: Active | Activity [7]: Dose-dependent effect | fold change (FC) [8]: 4 | fold change (FC) [9]: 4.7 | fold change (FC) [10]: 5.3 | Activity [11]: Dose-dependent effect | Activity [12]: Dose-dependent effect | Activity [13]: Active | Activity [14]: Active | Activity [15]: Dose-dependent effect | pEC50 [16]: 7.12 | Activity [17]: Dose-dependent effect
